Measured values from ChEMBL document CHEMBL1137942, “Design, synthesis, and biological activity of novel, potent, and selective (benzoylaminomethyl)thiophene sulfonamide inhibitors of c-Jun-N-terminal kinase” (J Med Chem, 2004).

Columns and labels:
[1] = target: RAC-alpha serine/threonine-protein kinase (Homo sapiens) (UniProt P31749); experiment: Percentage activity of human PKB alpha in the presence of 10 uM of compound and 10 uM of ATP in comparison with control
[2] = target: Platelet-derived growth factor receptor (Homo sapiens) (UniProt P09619+P16234); experiment: Percentage activity of human PDGFR alpha in the presence of 10 uM of compound and 10 uM of ATP in comparison with control; format: protein-complex assay
[3] = target: Tyrosine-protein kinase Lck (Homo sapiens) (UniProt P06239); experiment: Percentage activity of human Lck in the presence of 10 uM of compound and 10 uM of ATP in comparison with control
[4] = target: Mitogen-activated protein kinase 14 (Homo sapiens) (UniProt Q16539); experiment: Percentage activity of human SAPK2a in the presence of 10 uM of compound and 10 uM of ATP in comparison with control
[5] = target: Mitogen-activated protein kinase 12 (Homo sapiens) (UniProt P53778); experiment: Percentage activity of human SAPK3 in the presence of 10 uM of compound and 10 uM of ATP in comparison with control
[6] = target: Inhibitor of nuclear factor kappa-B kinase subunit alpha (Homo sapiens) (UniProt O15111); experiment: Percentage activity of human IKK alpha in the presence of 10 uM of compound and 10 uM of ATP in comparison with control
[7] = target: BDNF/NT-3 growth factors receptor TrkB (Homo sapiens) (UniProt Q16620); experiment: Percentage activity of human TrkB in the presence of 10 uM of compound and 10 uM of ATP in comparison with control
[8] = target: Tyrosine-protein kinase receptor UFO (Homo sapiens) (UniProt P30530); experiment: Percentage activity of human Axl in the presence of 10 uM of compound and 10 uM of ATP in comparison with control
[9] = target: RAF proto-oncogene serine/threonine-protein kinase (Homo sapiens) (UniProt P04049); experiment: Percentage activity of human c-RAF in the presence of 10 uM of compound and 10 uM of ATP in comparison with control
[10] = system: SCG; experiment: Cell activity of JNK inhibitors in neuronal apoptosis assay in SCG cells, percentage rescued neurons at 10uM compound concentration after 48 hours; format: functional, Rattus norvegicus
In short: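 They were cultured in Leibowitz medium with 5% rat serum, 0.75 µg/mL NGF 7S and arabinosine C 10^-5 M. On day 4, medium was switched to 10 µg/mL anti-NGF antibody without NGF or AraC, with inhibitor in 1% DMSO. After 24 h, cells were refed initial medium minus AraC. After another 24 h, viability was read by MTT (0.5 mg/mL, 30 min, 37 °C), OD 590 nm.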

[11] = target: CDK6/cyclin D3 (Homo sapiens) (UniProt P30281+Q00534); experiment: Percentage activity of human CDK6 with cyclin D3) in the presence of 10uM of compound and 10uM of ATP in comparison with control; format: protein-complex assay
[12] = target: CDK3/cyclin E (Homo sapiens) (UniProt P24864+O96020+Q00526); experiment: Percentage activity of human CDK3 (with cyclin E) in the presence of 10 uM of compound and 10 uM of ATP in comparison with control; format: protein-complex assay
[13] = target: Dual specificity mitogen-activated protein kinase kinase 7 (Homo sapiens) (UniProt O14733); experiment: Percentage activity of human MKK7 beta in the presence of 10 uM of compound and 10 uM of ATP in comparison with control
[14] = target: Calcium/calmodulin-dependent protein kinase type IV (Homo sapiens) (UniProt Q16566); experiment: Percentage activity of human CaMKiV in the presence of 10 uM of compound and 10 uM of ATP in comparison with control
[15] = target: MAP kinase-activated protein kinase 2 (Homo sapiens) (UniProt P49137); experiment: Percentage activity of human MAPKAP-K2 in the presence of 10uM of compound and 10uM of ATP in comparison with control
[16] = target: Serine/threonine-protein kinase D2 (Homo sapiens) (UniProt Q9BZL6); experiment: Percentage activity of human PKD2 in the presence of 10 uM of compound and 10 uM of ATP in comparison with control
[17] = target: Ribosomal protein S6 kinase alpha-5 (Homo sapiens) (UniProt O75582); experiment: Percentage activity of human MSK1 in the presence of 10 uM of compound and 10 uM of ATP in comparison with control
[18] = system: SCG; experiment: Cell activity of JNK inhibitors in neuronal apoptosis assay in SCG cells, percentage rescued neurons at 3uM compound concentration after 24 hours; format: functional, Rattus norvegicus
[19] = target: Ribosomal protein S6 kinase alpha-3 (Homo sapiens) (UniProt P51812); experiment: Percentage activity of human Rsk3 in the presence of 10uM of compound and 10uM of ATP in comparison with control
[20] = target: Dual specificity mitogen-activated protein kinase kinase 6 (Homo sapiens) (UniProt P52564); experiment: Percentage activity of human MKK6 in the presence of 10 uM of compound and 10 uM of ATP in comparison with control
[21] = target: Platelet-derived growth factor receptor beta (Homo sapiens) (UniProt P09619); experiment: Percentage activity of human PDGFR beta in the presence of 10 uM of compound and 10 uM of ATP in comparison with control
[22] = target: Protein kinase C eta type (Homo sapiens) (UniProt P24723); experiment: Percentage activity of human PKC eta in the presence of 10 uM of compound and 10 uM of ATP in comparison with control
[23] = target: RAC-beta serine/threonine-protein kinase (Homo sapiens) (UniProt P31751); experiment: Percentage activity of human PKB beta in the presence of 10uM of compound and 10uM of ATP in comparison with control
[24] = target: MAP kinase-activated protein kinase 5 (Homo sapiens) (UniProt Q8IW41); experiment: Percentage activity of human PRAK in the presence of 10 uM of compound and 10 uM of ATP in comparison with control
[25] = target: RAC-gamma serine/threonine-protein kinase (Homo sapiens) (UniProt Q9Y243); experiment: Percentage activity of human PKB gamma in the presence of 10uM of compound and 10uM of ATP in comparison with control
[26] = target: Cytoplasmic tyrosine-protein kinase BMX (Homo sapiens) (UniProt P51813); experiment: Percentage activity of human Bmx in the presence of 10uM of compound and 10uM of ATP in comparison with control
[27] = target: Receptor-type tyrosine-protein kinase FLT3 (Homo sapiens) (UniProt P36888); experiment: Percentage activity of human Flt3 in the presence of 10 uM of compound and 10 uM of ATP in comparison with control
[28] = target: Protein kinase C beta type (Homo sapiens) (UniProt P05771); experiment: Percentage activity of human PKC betaII -His in the presence of 10 uM of compound and 10 uM of ATP in comparison with control
[29] = target: Ribosomal protein S6 kinase (P70S6K) (Homo sapiens) (UniProt Q9UBS0+P23443); experiment: Percentage activity of human p70S6K in the presence of 10 uM of compound and 10 uM of ATP in comparison with control; format: protein-complex assay

Chain of Tyrosine-protein kinase receptor UFO (Homo sapiens) (P30530 whole entry): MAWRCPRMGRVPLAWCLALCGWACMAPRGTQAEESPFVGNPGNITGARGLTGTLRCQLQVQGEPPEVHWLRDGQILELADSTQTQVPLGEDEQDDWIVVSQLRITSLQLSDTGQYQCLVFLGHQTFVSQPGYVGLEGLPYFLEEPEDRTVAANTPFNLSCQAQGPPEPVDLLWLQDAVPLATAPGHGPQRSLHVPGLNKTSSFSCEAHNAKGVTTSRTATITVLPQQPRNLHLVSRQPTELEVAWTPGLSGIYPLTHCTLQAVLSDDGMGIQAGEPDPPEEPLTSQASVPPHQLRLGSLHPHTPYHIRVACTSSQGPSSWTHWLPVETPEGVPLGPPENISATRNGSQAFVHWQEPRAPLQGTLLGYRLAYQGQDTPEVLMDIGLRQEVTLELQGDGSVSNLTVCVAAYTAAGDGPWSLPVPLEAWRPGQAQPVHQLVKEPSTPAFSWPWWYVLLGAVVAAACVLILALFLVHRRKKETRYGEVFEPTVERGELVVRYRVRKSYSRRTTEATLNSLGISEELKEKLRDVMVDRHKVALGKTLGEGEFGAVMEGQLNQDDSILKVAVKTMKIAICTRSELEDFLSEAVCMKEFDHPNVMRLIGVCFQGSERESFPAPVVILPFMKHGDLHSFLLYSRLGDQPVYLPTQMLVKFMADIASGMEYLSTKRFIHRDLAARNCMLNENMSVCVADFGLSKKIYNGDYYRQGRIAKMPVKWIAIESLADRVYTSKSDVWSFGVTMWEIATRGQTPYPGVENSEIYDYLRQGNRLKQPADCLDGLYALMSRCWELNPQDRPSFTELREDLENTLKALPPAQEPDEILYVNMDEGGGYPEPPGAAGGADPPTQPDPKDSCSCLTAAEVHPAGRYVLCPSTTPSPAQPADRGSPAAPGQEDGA
Chain of Dual specificity mitogen-activated protein kinase kinase 6 (Homo sapiens) (P52564 whole entry): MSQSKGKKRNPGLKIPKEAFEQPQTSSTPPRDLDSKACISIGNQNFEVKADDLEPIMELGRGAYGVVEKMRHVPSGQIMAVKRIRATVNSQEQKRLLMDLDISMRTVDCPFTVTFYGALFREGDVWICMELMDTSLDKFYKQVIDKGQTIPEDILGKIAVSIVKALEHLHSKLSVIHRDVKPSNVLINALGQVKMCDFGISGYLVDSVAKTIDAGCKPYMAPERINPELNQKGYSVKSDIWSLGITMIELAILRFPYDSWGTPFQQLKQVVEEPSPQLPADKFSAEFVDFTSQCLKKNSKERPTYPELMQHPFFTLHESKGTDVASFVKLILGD
Chain of Protein kinase C beta type (Homo sapiens) (P05771 2-671 limits assumed): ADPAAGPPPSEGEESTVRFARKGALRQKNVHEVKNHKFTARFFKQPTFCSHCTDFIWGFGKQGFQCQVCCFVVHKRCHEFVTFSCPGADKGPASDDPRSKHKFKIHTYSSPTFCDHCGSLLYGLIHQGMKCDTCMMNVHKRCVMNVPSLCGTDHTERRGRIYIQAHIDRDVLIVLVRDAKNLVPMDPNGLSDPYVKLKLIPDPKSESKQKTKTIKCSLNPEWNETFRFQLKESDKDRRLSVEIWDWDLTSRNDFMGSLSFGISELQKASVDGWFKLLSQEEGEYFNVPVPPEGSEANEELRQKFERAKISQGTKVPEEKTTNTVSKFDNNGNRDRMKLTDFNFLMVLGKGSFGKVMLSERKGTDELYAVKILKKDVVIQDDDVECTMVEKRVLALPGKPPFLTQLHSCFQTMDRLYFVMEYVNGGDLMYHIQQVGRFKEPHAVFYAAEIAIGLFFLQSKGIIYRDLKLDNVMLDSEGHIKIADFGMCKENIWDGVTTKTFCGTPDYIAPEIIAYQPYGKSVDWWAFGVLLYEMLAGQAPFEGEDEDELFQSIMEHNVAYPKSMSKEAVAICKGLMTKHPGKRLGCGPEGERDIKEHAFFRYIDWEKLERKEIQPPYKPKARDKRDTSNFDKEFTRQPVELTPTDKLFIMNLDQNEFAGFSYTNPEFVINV
Chain of RAC-gamma serine/threonine-protein kinase (Homo sapiens) (Q9Y243 whole entry): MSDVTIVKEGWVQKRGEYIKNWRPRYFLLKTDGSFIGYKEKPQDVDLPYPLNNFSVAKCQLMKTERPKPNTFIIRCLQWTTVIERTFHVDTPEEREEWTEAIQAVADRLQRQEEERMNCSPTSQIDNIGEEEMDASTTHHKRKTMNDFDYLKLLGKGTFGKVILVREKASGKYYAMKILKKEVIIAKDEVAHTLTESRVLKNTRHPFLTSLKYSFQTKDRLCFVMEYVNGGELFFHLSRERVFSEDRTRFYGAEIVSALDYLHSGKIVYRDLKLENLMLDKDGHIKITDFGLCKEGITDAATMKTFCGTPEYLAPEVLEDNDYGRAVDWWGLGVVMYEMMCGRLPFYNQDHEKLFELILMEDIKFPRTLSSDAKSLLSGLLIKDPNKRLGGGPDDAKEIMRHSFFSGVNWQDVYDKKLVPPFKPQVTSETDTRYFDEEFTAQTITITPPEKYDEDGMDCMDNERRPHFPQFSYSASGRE
Chain of RAF proto-oncogene serine/threonine-protein kinase (Homo sapiens) (P04049 whole entry): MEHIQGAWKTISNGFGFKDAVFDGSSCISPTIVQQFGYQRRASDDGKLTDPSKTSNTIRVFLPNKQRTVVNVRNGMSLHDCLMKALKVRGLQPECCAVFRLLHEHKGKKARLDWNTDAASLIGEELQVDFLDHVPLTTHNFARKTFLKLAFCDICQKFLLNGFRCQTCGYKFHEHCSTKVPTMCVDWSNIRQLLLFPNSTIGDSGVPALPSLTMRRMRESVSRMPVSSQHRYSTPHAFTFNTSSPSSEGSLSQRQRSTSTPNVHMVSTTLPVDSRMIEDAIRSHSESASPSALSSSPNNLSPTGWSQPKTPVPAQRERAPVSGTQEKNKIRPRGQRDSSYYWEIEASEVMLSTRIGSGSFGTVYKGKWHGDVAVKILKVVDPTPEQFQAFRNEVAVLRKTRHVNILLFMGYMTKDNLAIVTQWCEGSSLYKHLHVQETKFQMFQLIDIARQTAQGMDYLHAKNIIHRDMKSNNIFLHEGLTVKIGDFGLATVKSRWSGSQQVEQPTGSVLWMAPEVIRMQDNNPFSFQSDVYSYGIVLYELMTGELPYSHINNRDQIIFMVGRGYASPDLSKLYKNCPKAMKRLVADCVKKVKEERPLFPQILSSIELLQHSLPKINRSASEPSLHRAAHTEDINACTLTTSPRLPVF
Chain of RAC-alpha serine/threonine-protein kinase (Homo sapiens) (P31749 whole entry): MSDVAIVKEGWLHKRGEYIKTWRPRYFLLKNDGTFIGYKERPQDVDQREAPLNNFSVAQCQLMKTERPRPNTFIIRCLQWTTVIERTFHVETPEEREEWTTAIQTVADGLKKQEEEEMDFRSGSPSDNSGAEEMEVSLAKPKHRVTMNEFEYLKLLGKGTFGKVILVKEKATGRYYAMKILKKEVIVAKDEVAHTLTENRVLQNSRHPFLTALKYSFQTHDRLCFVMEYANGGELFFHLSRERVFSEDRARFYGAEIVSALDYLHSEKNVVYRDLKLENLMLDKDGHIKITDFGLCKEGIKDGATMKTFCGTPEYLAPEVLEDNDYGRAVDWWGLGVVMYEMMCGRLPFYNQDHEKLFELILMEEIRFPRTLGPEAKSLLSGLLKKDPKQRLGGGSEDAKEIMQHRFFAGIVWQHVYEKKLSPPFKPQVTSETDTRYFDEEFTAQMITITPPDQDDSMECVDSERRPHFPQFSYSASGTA
Chain of CDK3/cyclin E (Homo sapiens) (O96020 whole entry, looked up): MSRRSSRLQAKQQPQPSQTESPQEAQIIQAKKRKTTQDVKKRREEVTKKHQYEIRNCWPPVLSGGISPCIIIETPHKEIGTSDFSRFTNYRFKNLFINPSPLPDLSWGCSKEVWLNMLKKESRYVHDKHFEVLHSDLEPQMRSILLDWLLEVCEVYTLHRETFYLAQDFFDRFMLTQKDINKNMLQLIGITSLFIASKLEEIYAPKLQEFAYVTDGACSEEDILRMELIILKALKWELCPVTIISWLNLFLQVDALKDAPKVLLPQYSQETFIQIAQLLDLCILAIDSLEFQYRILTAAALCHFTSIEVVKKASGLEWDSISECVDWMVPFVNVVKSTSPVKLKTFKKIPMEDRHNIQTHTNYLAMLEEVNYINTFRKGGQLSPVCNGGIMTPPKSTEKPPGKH
Chain of CDK3/cyclin E (Homo sapiens) (P24864 whole entry, looked up): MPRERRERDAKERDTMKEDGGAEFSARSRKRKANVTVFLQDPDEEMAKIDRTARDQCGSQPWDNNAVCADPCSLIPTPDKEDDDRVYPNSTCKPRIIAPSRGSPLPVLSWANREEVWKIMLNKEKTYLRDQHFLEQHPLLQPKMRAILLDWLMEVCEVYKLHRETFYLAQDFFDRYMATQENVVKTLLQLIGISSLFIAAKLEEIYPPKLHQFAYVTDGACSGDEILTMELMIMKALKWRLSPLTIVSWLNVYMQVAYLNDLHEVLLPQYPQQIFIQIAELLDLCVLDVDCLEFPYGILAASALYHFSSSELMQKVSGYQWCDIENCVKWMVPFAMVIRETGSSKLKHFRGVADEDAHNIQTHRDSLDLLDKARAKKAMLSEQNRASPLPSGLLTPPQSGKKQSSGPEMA
Chain of CDK3/cyclin E (Homo sapiens) (Q00526 whole entry, looked up): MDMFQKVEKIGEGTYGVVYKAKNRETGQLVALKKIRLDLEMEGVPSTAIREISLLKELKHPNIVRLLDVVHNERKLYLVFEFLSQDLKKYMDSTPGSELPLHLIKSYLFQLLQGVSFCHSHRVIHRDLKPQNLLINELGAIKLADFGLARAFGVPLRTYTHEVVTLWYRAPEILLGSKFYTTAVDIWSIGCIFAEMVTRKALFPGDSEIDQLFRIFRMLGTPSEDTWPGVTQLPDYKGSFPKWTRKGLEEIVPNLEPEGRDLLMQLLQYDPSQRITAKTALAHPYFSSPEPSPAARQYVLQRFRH
Chain of Mitogen-activated protein kinase 14 (Homo sapiens) (Q16539 whole entry): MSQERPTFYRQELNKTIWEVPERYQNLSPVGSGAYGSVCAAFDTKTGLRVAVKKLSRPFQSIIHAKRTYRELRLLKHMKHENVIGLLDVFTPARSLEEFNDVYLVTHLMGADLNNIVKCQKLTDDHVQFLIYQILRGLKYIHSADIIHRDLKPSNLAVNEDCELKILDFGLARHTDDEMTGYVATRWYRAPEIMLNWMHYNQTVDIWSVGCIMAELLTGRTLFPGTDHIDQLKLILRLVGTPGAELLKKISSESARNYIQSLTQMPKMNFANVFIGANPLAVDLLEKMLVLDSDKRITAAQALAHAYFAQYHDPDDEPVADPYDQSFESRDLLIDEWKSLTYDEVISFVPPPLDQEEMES

For `O=C(NCc1ccc(S(=O)(=O)N2CCC(n3nnc4ccccc43)CC2)s1)c1ccc(Cl)cc1`, the Activity [1] was 51%, the Activity [2] was 103% and the Activity [3] was 85%. For the same molecule, the Activity [4] was 77%, the Activity [5] was 106% and the Activity [6] was 92%. It also gave an Activity [7] of 83%, an Activity [8] of 134% and an Activity [9] of 93%. For the same molecule, the Rescued neurons [10] was 56%, the Activity [11] was 102% and the Activity [12] was 97%. It also gave an Activity [13] of 121%, an Activity [14] of 93% and an Activity [15] of 74%. For the same molecule, the Activity [16] was 95%, the Activity [17] was 86% and the Rescued neurons [18] was 22.9%. The Activity [19] was 97%, the Activity [20] was 106% and the Activity [21] was 91%. The Activity [22] was 100%, the Activity [23] was 118% and the Activity [24] was 74%. For the same molecule, the Activity [25] was 76%, the Activity [26] was 88% and the Activity [27] was 78%. For the same molecule, the Activity [28] was 88% and the Activity [29] was 77%.
